MC4R antagonist – human MC4R antagonism in cAMP assay; P32245; MC4R-expressing cells, MTII-stimulated cAMP, LANCE TR-FRET; inhibition, % at 6.5 µM; 0.48% of 360,000 active; AID 540295;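 active = inhibition above its plate's cutoff, the mean of tested wells on that plate plus 3 SD, cut at about 29% in these data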;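 also: 0% = Melanotan II alone and 100% = Melanotan II plus saturating MCL0020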
Target sequence (P32245 whole entry, looked up): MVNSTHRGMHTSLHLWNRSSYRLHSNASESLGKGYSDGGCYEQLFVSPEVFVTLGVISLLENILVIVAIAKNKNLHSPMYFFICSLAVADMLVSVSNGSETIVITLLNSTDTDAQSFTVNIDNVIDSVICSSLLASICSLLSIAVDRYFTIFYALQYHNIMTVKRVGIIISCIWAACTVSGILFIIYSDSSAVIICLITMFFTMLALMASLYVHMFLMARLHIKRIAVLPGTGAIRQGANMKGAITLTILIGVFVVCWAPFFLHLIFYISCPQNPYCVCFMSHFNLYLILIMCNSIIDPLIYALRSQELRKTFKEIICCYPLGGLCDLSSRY
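Test system: U2OS cells stably expressing human melanocortin 4 receptor (MC4R); also added: Melanotan II challenge; compound: 6.5 µM single dose; timing: 30-min compound preincubation, 1-h Melanotan II challenge, 1-h detection, room temperature; signal: Eu-cAMP/anti-cAMP TR-FRET, emission 671 nm; repeats: one well per compound, no replicates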
MC4R barr agon – agonists of human melanocortin 4 receptor (MC4R) beta-arrestin; P32245; U2OS MC4R beta-arrestin complementation, luminescence; percent of melanotan II response, DMSO zero; activation, % at 8.9 µM; 0.98% of 360,000 active;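 active = activation above a per-plate cutoff, the mean activation of sample wells on that plate plus 3 SD, cut at about 8% in these data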
TbMetRS inhib – blocks T. brucei methionyl-tRNA synthetase activity | purified T. brucei MetRS, ATP depletion, Kinase-Glo luminescence | inhibition, % at 11.9 µM | 0.4% of 360,000 active | AID 624268;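 active = inhibition above a per-plate cutoff of the control wells' mean inhibition plus 3 SD, cut at about 5.5% in these data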;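 also: 0% = DMSO wells median and 100% = median of wells with control inhibitor compound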
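Test system – parasite MetRS enzyme · Reagent – substrates ATP, L-methionine and bulk Escherichia coli tRNA · Doses – 11.9 µM compound single dose, 0.9% DMSO · Times – 15 min enzyme-compound preincubation, 2 h reaction, 10 min detection, 25 °C · Signal – Kinase-Glo luminescence, ATP depletion format · Controls – DMSO-only wells as low control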
ABCB6 inh 2 – human ABCB6 transporter inhibition; Q9NP58; K562-ABCB6 porphyrin accumulation, flow cytometry, 1 h; hits give low values; fluorescence ratio to DMSO, % at 10 µM; 0.19% of 360,000 active;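 active = fluorescence ratio to DMSO below 75%, the collection mean minus 3 SD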;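 also: signal is porphyrin accumulated inside mitochondria; 100% equals median channel fluorescence of DMSO control wells; lower ratio means ABCB6 inhibition with less porphyrin fluorescence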
Exocytosis inh – lytic granule exocytosis inhibition; TALL-104 LAMP-1 surface exposure, flow cytometry; cells stimulated with thapsigargin and PMA; inhibition, % at 10 µM; 0.66% of 360,000 active; AID 651702;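 active = inhibition above about 55%, limit read from the data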
iPSC survival up – enhancers of human iPSC single-cell survival. hiPSC single-cell survival, ATPlite luminescence; 100% = ROCK inhibitor wells, 0% = DMSO. survival enhancement, % at 20 µM. 0.044% of 360,000 active. AID 602274; in the data active = survival enhancement above about 18%;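 also: cells exposed to compounds for 16 hours before the ATP read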
ABCB6 inh CP1 – blocks the human ABCB6 transporter; shares compounds with ABCB6 inh 2; K562-ABCB6 porphyrin accumulation, flow cytometry, 1 h; hits give low values; ratio response (% of DMSO), % at 10 µM; 700 tested, under 10 active; AID 602430;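 active = repeat-averaged ratio response below 75% of DMSO, the collection mean minus 3 SD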;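 also: median porphyrin fluorescence at 575 nm with 488 nm excitation from mitochondria; lower ratio means less porphyrin signal so ABCB6 inhibition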
Starred values were filed as active, the others as inactive. In the library only some 2.6% were active in any assay of this set; here they are far more common.

`Cc1cccc(C(=O)OCC(=O)NCCCc2ccccc2)c1O` gave MC4R antagonist 11.6, MC4R barr agon 4.2, TbMetRS inhib -1.2, ABCB6 inh 2 18.0*, Exocytosis inh -0.8, iPSC survival up 0.0 and ABCB6 inh CP1 100.0.
For Cc1ccc(Nc2nc(-c3cccnc3)nc3ccccc23)cc1 the results were MC4R antagonist 5.2, MC4R barr agon -0.8, TbMetRS inhib -0.5, ABCB6 inh 2 71.0*, Exocytosis inh 54.4, iPSC survival up -0.7 and ABCB6 inh CP1 98.0.
CCc1ccc(C2CC(c3ccc(Cl)cc3)n3nc(N)nc3N2)cc1 (centres undefined) was read as MC4R antagonist -2.0, MC4R barr agon 4.8, TbMetRS inhib 0.3, ABCB6 inh 2 98.0, Exocytosis inh -2.7 and iPSC survival up -3.6.
For CC(Sc1nnc(-c2cccnc2)o1)C(=O)NC1CCCC1 (centres undefined) the results were MC4R antagonist 6.1, MC4R barr agon -0.8, TbMetRS inhib -0.2, ABCB6 inh 2 100.0, Exocytosis inh 27.2 and iPSC survival up -1.1.
O=C(COc1ccccc1)N1CCN(C(=O)COc2ccccc2)CC1 was read as MC4R antagonist 5.9, MC4R barr agon -0.1, TbMetRS inhib -0.4, ABCB6 inh 2 68.0*, Exocytosis inh -6.4, iPSC survival up -0.4 and ABCB6 inh CP1 99.0.
`O=C(O)CC/C(=C\c1ccc(Cl)c([N+](=O)[O-])c1)c1nc2ccccc2s1` gave MC4R antagonist 5.0, MC4R barr agon -2.4, TbMetRS inhib 1.6, ABCB6 inh 2 72.0*, Exocytosis inh -0.3, iPSC survival up -0.4 and ABCB6 inh CP1 101.0.
For Cc1cccc(OCCSc2nc3ncnc(N)c3[nH]2)c1 the results were MC4R antagonist 4.3, MC4R barr agon -3.2, TbMetRS inhib 5.2, ABCB6 inh 2 71.0*, Exocytosis inh 0.3, iPSC survival up 3.1 and ABCB6 inh CP1 102.0.
`CC1CCN(C(=O)c2ccccc2NC(=O)Nc2ccccc2)CC1` gave MC4R antagonist -0.7, MC4R barr agon -0.3, TbMetRS inhib -0.6, ABCB6 inh 2 11.0*, Exocytosis inh 3.6, iPSC survival up -0.4 and ABCB6 inh CP1 98.0.
For O=C(CSc1nnc2c(Cl)cc(C(F)(F)F)cn12)N(Cc1ccccc1)Cc1ccccc1 the results were MC4R antagonist 1.9, MC4R barr agon -1.7, TbMetRS inhib 0.3, ABCB6 inh 2 74.0*, Exocytosis inh 0.9, iPSC survival up -0.5 and ABCB6 inh CP1 97.0.
For Clc1ccc(-c2nc(/C=N/N3CCOCC3)c3ccccn23)cc1 the results were MC4R antagonist -12.0, MC4R barr agon -2.0, TbMetRS inhib 0.3, ABCB6 inh 2 105.0, Exocytosis inh 1.6 and iPSC survival up -0.5.
Screening COc1cccc(/C=C/C(=O)Nc2ccc3c(c2)OCCO3)c1OC returned MC4R antagonist -1.4, MC4R barr agon -0.5, TbMetRS inhib -0.8, ABCB6 inh 2 99.0, Exocytosis inh -0.3 and iPSC survival up -0.9.
O=c1c(-c2ccccc2)c(O)cc(-c2ccncc2)n1-c1ccc(Cl)cc1 was read as MC4R antagonist -0.4, MC4R barr agon -2.2, TbMetRS inhib -0.5, ABCB6 inh 2 64.0*, Exocytosis inh -1.2, iPSC survival up -1.1 and ABCB6 inh CP1 102.0.
`COc1ccc(-c2cnc3c(NC(C)=O)cc(-c4cccc(C(=O)N(C)C)c4)cn23)cc1OC` gave MC4R antagonist 4.0, MC4R barr agon 3.2, TbMetRS inhib 0.8, ABCB6 inh 2 98.0, Exocytosis inh -26.1 and iPSC survival up 3.2.
CCOc1ccc(-n2ccnc2SCC(=O)NCc2ccc3c(c2)OCO3)cc1 was read as MC4R antagonist -1.4, MC4R barr agon 0.6, TbMetRS inhib 1.1, ABCB6 inh 2 99.0, Exocytosis inh inconclusive and iPSC survival up -1.1.

Bioassay records as filed in PubChem.
